In ChEMBL document CHEMBL1153199, “Fluconazole analogues containing 2H-1,4-benzothiazin-3(4H)-one or 2H-1,4-benzoxazin-3(4H)-one moieties, a novel class of anti-Candida agents” (2010) one finds MIC data, which are given here for 18 molecules.

In brackets after ≈: the same amount, converted by molar mass. Activity calls are given as the source filed them.

Assay type in all cases: functional
The test system of assay [1] is Candida albicans. Kind of assay: Antifungal activity against Candida albicans ATCC 24433 after 48 hrs by broth microdilution method. Put shortly: (§1)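 Broth microdilution run per CLSI M27-A2 in RPMI 1640 buffered to pH 7.0 with MOPS. Fluconazole and amphotericin B served as reference drugs. Endpoints were read after 48 h, visually or by spectrophotometer where needed. MIC was taken as the concentration giving 50% inhibition relative to the positive control.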

The test system of assay [2] is Aspergillus niger. Kind of assay: Antifungal activity against Aspergillus niger ATCC 16404 after 48 hrs by broth microdilution method.
The test system of assay [3] is Fusarium proliferatum. Put plainly: Antifungal activity against Fusarium proliferatum ATCC 10052 after 48 hrs by broth microdilution method. In general terms: Dilution methods test growth across graded concentrations, often in twofold steps.
The subject of assay [4] is Candida albicans. Put plainly: Antifungal activity against Candida albicans ATCC 2091 after 48 hrs by broth microdilution method. Particulars: ATCC 2091, 48 h. The method in brief: as §1
The subject of assay [5] is Candida albicans. Kind of assay: Antifungal activity against Candida albicans ATCC 90028 after 48 hrs by broth microdilution method. The settings on record: ATCC 90028, 48 h. The method in brief:
as §1

Assay [6] deals with Nakaseomyces glabratus. Put plainly: Antifungal activity against Candida glabrata ATCC 90030 after 48 hrs by broth microdilution method. The settings on record: ATCC 90030, 48 h. The method in brief: as §1
The subject of assay [7] is Pichia kudriavzevii. Put plainly: Antifungal activity against Candida krusei ATCC 6258 after 48 hrs by broth microdilution method. Particulars: ATCC 6258, 48 h. The method in brief:
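Broth microdilution MIC per CLSI M27-A2 in RPMI 1640 buffered to pH 7.0 with MOPS. End points were read at 48 h, visually or by spectrophotometer where needed. For fluconazole and the synthetic compounds, MIC was the concentration giving 50% inhibition relative to the positive control. Fluconazole and amphotericin B served as positive controls.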

For assay [8], the system named is Candida tropicalis. Kind of assay: Antifungal activity against Candida tropicalis ATCC 750 after 48 hrs by broth microdilution method. Particulars: ATCC 750, 48 h. Put shortly:
as §1

Assay [9] relates to Candida albicans. Put plainly: Antifungal activity against Candida albicans ATCC 10231 after 48 hrs by broth microdilution method. The settings on record: ATCC 10231, 48 h. Put shortly:
as §1

In general, MIC refers to the smallest concentration in the dilution series that meets the test's criterion for growth inhibition. With `O=C1CSc2cc(Cl)ccc2N1CC(O)(Cn1cncn1)c1ccc(F)cc1` (stereo not drawn), the MIC in [1] (ATCC 24433, 48 h) is 2 µg/mL (≈ 4.77 µM). Besides, the MIC result in [2] and in assay [3] was “inactive” in each case.
Consider `CC(=O)c1ccc2c(c1)N(CC(O)(Cn1cncn1)c1ccc(F)cc1F)C(=O)CO2` (stereo not drawn), for which the MIC entry in assay [1], in assay [2] and in assay [3] was “inactive” in each case.
For `Cc1ccc2c(c1)SCC(=O)N2CC(O)(Cn1cncn1)c1ccc(F)cc1F` (stereo not drawn), inhibition of growth in [1] (ATCC 24433, 48 h) (MIC) required 2 µg/mL (≈ 4.8 µM). For the same molecule, the MIC result in [2] and in assay [3] was “inactive” in each case.
On to `O=C1CSc2cc(Br)ccc2N1CC(O)(Cn1cncn1)c1ccc(F)cc1F` (stereo not drawn), for which the MIC in assay [1] (ATCC 24433, 48 h) was 1 µg/mL (≈ 2.08 µM). Besides, the MIC result in assay [2] and in [3] was “inactive” in each case.
For `CC(=O)c1ccc2c(c1)N(CC(O)(Cn1cncn1)c1ccc(Br)cc1)C(=O)CO2` (stereo not drawn), the MIC in assay [1] (ATCC 24433, 48 h) is 32 µg/mL (≈ 67.9 µM). Further, the MIC result in assay [2] and in assay [3] was “inactive” each time.
Molecule `O=C1COc2ccc(Cl)cc2N1CC(O)(Cn1cncn1)c1ccc(F)cc1F` (stereo not drawn) had an MIC in assay [1] (ATCC 24433, 48 h) of 8 µg/mL (≈ 19 µM). Further, the MIC entry in assay [2] and in assay [3] was “inactive” each time.
In turn, `COc1ccc2c(c1)SCC(=O)N2CC(O)(Cn1cncn1)c1ccc(Br)cc1` (stereo not drawn) returned an MIC in assay [1] (ATCC 24433, 48 h) of 2 µg/mL (≈ 4.21 µM). In addition, the MIC entry in assay [2] and in [3] was “inactive” in each case.
`O=C1COc2ccc([N+](=O)[O-])cc2N1CC(O)(Cn1cncn1)c1ccc(F)cc1F` (stereo not drawn) showed an MIC in assay [1] (ATCC 24433, 48 h) of 32 µg/mL (≈ 74.2 µM). For the same molecule, the MIC entry in [2] and in assay [3] was “inactive” throughout.
Regarding `OC(Cn1cncn1)(Cn1cncn1)c1ccc(F)cc1F` [FLUCONAZOLE], the MIC in [1] (ATCC 24433, 48 h) amounted to 0.25 µg/mL (≈ 0.816 µM); in [2] (ATCC 16404, 48 h), 128 µg/mL (≈ 418 µM); in [4], 0.5 µg/mL (≈ 1.63 µM); in assay [5] it was 0.5 µg/mL (≈ 1.63 µM); in assay [6], 4 µg/mL (≈ 13.1 µM); in assay [7], 64 µg/mL (≈ 209 µM). For the same molecule, the MIC in assay [8] is 2 µg/mL (≈ 6.53 µM); in [3] (ATCC 10052, 48 h) it was > 128 µg/mL; in assay [9] it was 1 µg/mL (≈ 3.27 µM).
In turn, `O=C1COc2ccc(Cl)cc2N1CC(O)(Cn1cncn1)c1ccc(F)cc1` (stereo not drawn) yielded an MIC in assay [1] (ATCC 24433, 48 h) of 16 µg/mL (≈ 39.7 µM). Besides, the MIC entry in assay [2] and in assay [3] was “inactive” throughout.
`COc1ccc2c(c1)SCC(=O)N2CC(O)(Cn1cncn1)c1ccc(F)cc1F` (stereo not drawn) came in with an MIC in [1] (ATCC 24433, 48 h) of 4 µg/mL (≈ 9.25 µM). Besides, the MIC entry in assay [2] and in [3] was “inactive” throughout.
As for `C[C@@H]1[C@H](O)[C@@H](C)/C=C/C=C/C=C/C=C/C=C/C=C/C=C/[C@H](O[C@@H]2O[C@H](C)[C@@H](O)[C@H](N)[C@@H]2O)C[C@@H]2O[C@](O)(C[C@@H](O)C[C@@H](O)[C@H](O)CC[C@@H](O)C[C@@H](O)CC(=O)O[C@H]1C)C[C@H](O)[C@H]2C(=O)O` [AMPHOTERICIN B], the minimal inhibitory concentration (MIC) stood at 0.25 µg/mL (≈ 0.271 µM) in [1] (ATCC 24433, 48 h); 1 µg/mL (≈ 1.08 µM) in assay [2] (ATCC 16404, 48 h); 0.5 µg/mL (≈ 0.541 µM) in [4]; 0.5 µg/mL (≈ 0.541 µM) in assay [5]; 0.25 µg/mL (≈ 0.271 µM) in assay [6]; 0.5 µg/mL (≈ 0.541 µM) in assay [7]. For the same molecule, the MIC in [8] is 0.5 µg/mL (≈ 0.541 µM); in [3] (ATCC 10052, 48 h) it was 2 µg/mL (≈ 2.16 µM); in assay [9] it was 0.5 µg/mL (≈ 0.541 µM).
For the molecule `O=C1CSc2ccccc2N1CC(O)(Cn1cncn1)c1ccc(F)cc1F` (stereo not drawn), the minimum inhibitory concentration (MIC) in [1] (ATCC 24433, 48 h) is 0.03 µg/mL (≈ 0.0745 µM); in assay [4] it was 0.12 µg/mL (≈ 0.298 µM); in assay [5], 0.03 µg/mL (≈ 0.0745 µM); in assay [6] it was 0.06 µg/mL (≈ 0.149 µM); in assay [7] it was 4 µg/mL (≈ 9.94 µM); in assay [8] it was 0.5 µg/mL (≈ 1.24 µM). Moreover, in assay [9], the minimal inhibitory concentration (MIC) is 0.12 µg/mL (≈ 0.298 µM). The MIC result in [2] and in [3] was “inactive” in each case.
`O=C1CSc2cc(Cl)ccc2N1CC(O)(Cn1cncn1)c1ccc(F)cc1F` (stereo not drawn) yielded an MIC in assay [1] (ATCC 24433, 48 h) of 1 µg/mL (≈ 2.29 µM). Moreover, the MIC entry in [2] and in [3] was “inactive” in each case.
The molecule `O=C1COc2ccc(Br)cc2N1CC(O)(Cn1cncn1)c1ccc(F)cc1F` (stereo not drawn) yielded an MIC in assay [1] (ATCC 24433, 48 h) of 16 µg/mL (≈ 34.4 µM). For the same molecule, the MIC result in [2] and in assay [3] was “inactive” throughout.
`COc1ccc2c(c1)SCC(=O)N2CC(O)(Cn1cncn1)c1ccc(F)cc1` (stereo not drawn): in [1] (ATCC 24433, 48 h), the MIC was found to be 8 µg/mL (≈ 19.3 µM). Moreover, the MIC result in [2] and in assay [3] was “inactive” each time.
In [1] (ATCC 24433, 48 h), `O=C1COc2ccc(Cl)cc2N1CC(O)(Cn1cncn1)c1ccc(Br)cc1` (stereo not drawn) yielded an MIC of 4 µg/mL (≈ 8.63 µM). The MIC result in assay [2] and in assay [3] was “inactive” each time.
Consider `O=C1COc2ccccc2N1CC(O)(Cn1cncn1)c1ccc(F)cc1F` (stereo not drawn), for which the minimum inhibitory concentration (MIC) in assay [1] (ATCC 24433, 48 h) was determined as 0.5 µg/mL (≈ 1.29 µM); in assay [4], 0.25 µg/mL (≈ 0.647 µM); in assay [5], 0.12 µg/mL (≈ 0.311 µM); in assay [6] it was 0.25 µg/mL (≈ 0.647 µM); in [7], 16 µg/mL (≈ 41.4 µM); in assay [8], 2 µg/mL (≈ 5.18 µM). Moreover, the MIC in [9] worked out at 0.5 µg/mL (≈ 1.29 µM). In addition, the MIC result in assay [2] and in assay [3] was “inactive” in each case.
